pIC50: −log10 of the molar value. The source made the active and inactive calls. The rule behind the calls is not given here.
Tests used:
[1] = biological target: T1, UDP-N-acetylmuramoylalanine-D-glutamyl-lysine-D-alanyl-D-alanine ligase (Streptococcus pneumoniae R6, UniProt Q8DNV6); assay: Inhibition of Streptococcus pneumoniae MurF
T1 sequence (Q8DNV6 whole entry): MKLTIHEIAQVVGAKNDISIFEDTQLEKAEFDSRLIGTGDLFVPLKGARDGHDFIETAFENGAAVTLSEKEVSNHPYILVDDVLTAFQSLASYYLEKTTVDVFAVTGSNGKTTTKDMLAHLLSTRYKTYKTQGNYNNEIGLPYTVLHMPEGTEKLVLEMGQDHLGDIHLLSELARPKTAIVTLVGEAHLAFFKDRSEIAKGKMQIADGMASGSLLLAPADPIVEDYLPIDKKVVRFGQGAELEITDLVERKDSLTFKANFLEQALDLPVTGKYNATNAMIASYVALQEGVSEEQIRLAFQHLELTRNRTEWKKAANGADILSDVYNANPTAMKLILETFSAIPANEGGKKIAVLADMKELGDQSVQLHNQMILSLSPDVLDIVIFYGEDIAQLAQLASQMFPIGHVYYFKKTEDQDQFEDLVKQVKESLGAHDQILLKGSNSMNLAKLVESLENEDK

[2] = biological target: T2, UDP-N-acetylmuramoyl-tripeptide--D-alanyl-D-alanine ligase (Pseudomonas aeruginosa) (UniProt Q9EY48); assay: Inhibition of Pseudomonas aeruginosa MurF ATPase activity assessed as residual enzyme activity at 5 mM by spectrophotometric assay relative to control
T2 sequence (whole entry): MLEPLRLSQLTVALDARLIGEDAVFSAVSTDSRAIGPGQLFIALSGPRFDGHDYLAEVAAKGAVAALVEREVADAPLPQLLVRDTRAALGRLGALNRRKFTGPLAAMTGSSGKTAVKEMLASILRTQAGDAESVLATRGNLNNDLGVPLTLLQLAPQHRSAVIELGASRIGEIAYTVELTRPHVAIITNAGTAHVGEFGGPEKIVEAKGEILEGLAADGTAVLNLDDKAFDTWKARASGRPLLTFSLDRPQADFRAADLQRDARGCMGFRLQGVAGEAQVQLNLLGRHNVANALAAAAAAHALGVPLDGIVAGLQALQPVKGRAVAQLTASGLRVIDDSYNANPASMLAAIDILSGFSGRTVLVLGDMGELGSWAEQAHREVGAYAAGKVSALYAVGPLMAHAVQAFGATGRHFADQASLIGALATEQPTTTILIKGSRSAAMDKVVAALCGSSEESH

[3] = biological target: T3, UDP-N-acetylmuramoyl-tripeptide--D-alanyl-D-alanine ligase (Pseudomonas aeruginosa, UniProt Q9EY48); assay: Inhibition of Pseudomonas aeruginosa MurF ATPase activity by spectrophotometric assay
T3 sequence (Q9EY48 whole entry): T2 sequence (whole entry)
How it was run: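 Purified recombinant P. aeruginosa MurF was used at a high enzyme concentration. It was pre-incubated with a range of compound concentrations in pH 8.6 buffer (40 mM KCl, 500 mM NaCl, 1 mg/ml BSA, 10 mM MgCl2) before UDP-MurNAc-Ala-Glu-meso-A2pm and the other substrates were added. IC50 was derived from percent residual ATPase activity versus compound-free enzyme.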

[4] = test system: MurF (Streptococcus pneumoniae); assay: Inhibition of Streptococcus pneumoniae MurF
Escherichia coli = assay: Antibacterial activity against Escherichia coli; type: functional, organism-based
Pseudomonas aeruginosa = assay: Antibacterial activity against Pseudomonas aeruginosa; type: functional, organism-based
Staphylococcus aureus = assay: Antibacterial activity against Staphylococcus aureus; type: functional, organism-based

Row | Activity [2] | pIC50 [3] | SMILES | pIC50 [1] | other results
1 |  |  | N#Cc1cc(CCc2ccncc2)sc1NC(=O)c1cc(S(=O)(=O)N2CCOCC2)ccc1Cl | 5.22 | 
2 | 100% | < 2.30 | O=S(=O)(O)c1ccc(/N=N/c2ccc(O)c(/N=N/c3ccc(S(=O)(=O)O)c4ccccc34)c2O)c2ccccc12 |  | 
3 |  |  | C[C@@H]1O[C@@H]1P(=O)(O)O [FOSFOMYCIN] |  | pIC50 [4]: 4.82
4 | 0% | 3.49 | COc1ccc(CCN2C(=O)c3cccc4c(Sc5ccccc5[N+](=O)[O-])ccc(c34)C2=O)cc1OC |  | Activity (Escherichia coli): inactive; Activity (Pseudomonas aeruginosa): inactive; Activity (Staphylococcus aureus): inactive
5 |  |  | N#Cc1c(NC(=O)c2cc(S(=O)(=O)N3CCOCC3)c(F)cc2Cl)sc2c1CCC2 | < 5.19 | 
6 |  |  | CCOC(=O)C1CCc2sc(NC(=O)c3cc(S(=O)(=O)N(CC)CC)ccc3Cl)c(C#N)c2C1 (stereo not given) | 5.22 | 
7 |  |  | N#Cc1c(NC(=O)c2cc(S(=O)(=O)N3CCOCC3)c(Cl)cc2Cl)sc2c1CC(c1ccc(O)cc1)CC2 (stereo not given) | 7.66 | 
8 | 42% | 2.37 | C[C@]12CCC(=O)C=C1CC[C@@H]1[C@@H]2[C@@H](O)C[C@@]2(C)[C@H]1CC[C@]2(O)C(=O)COC(=O)C1C2C=CC(C2)C1C(=O)O (stereo not given in full) |  | 
9 | 71% | < 2.30 | O=S(=O)(SC(=S)NCCNC(=S)SS(=O)(=O)c1ccc(Cl)cc1)c1ccc(Cl)cc1 |  | 
10 |  |  | CCN(CC)S(=O)(=O)c1cc(C(=O)Nc2sc3c(c2C#N)CC(c2ccc(O)cc2)CC3)c(Cl)cc1Cl (stereo not given) | 7.17 | 
11 |  |  | N#Cc1c(NC(=O)c2cc(S(=O)(=O)N3CCCCC3)ccc2Cl)sc2c1CCC2 | 5.60 | 
12 | 51% | < 2.29 | CCOC(=O)Cn1/c(=N/N=C/c2ccc([N+](=O)[O-])o2)sc2cc(OC)ccc21 |  | 
13 | 67% | < 2.30 | C[C@]12CCC(=O)C=C1CC[C@@H]1[C@@H]2[C@@H](O)C[C@@]2(C)[C@H]1CC[C@]2(O)C(=O)COC(=O)c1cc([N+](=O)[O-])ccc1Cl |  | 
14 |  |  | CCN(CC)S(=O)(=O)c1ccc(Cl)c(C(=O)Nc2sc3c(c2C#N)CC(c2ccc(O)cc2)CC3)c1 (stereo not given) | 7.27 | 
15 | 84% | < 2.30 | Cn1nnnc1SCC1=C(C(=O)O)N2C(=O)[C@@H](NC(=O)[C@H](OC=O)c3ccccc3)[C@H]2SC1 [CEFAMANDOLE NAFATE] |  | 
16 |  |  | N#Cc1c(NC(=O)c2cc(S(=O)(=O)N3CCOCC3)c(Cl)cc2Cl)sc2c1CC(c1ccccc1)CC2 (stereo not given) | 7.15 | 
17 | 48% | 2.32 | CSc1ncnc2c1ncn2CC(=O)[C@@]1(O)CC[C@H]2[C@@H]3CCC4=CC(=O)CC[C@]4(C)[C@H]3[C@@H](O)C[C@@]21C |  | 
18 | 0% | 3.90 | COc1ccc(NC(=O)C(=O)Cc2nc3ccc([N+](=O)[O-])cc3nc2O)c(OC)c1 |  | Activity (Escherichia coli): inactive; Activity (Pseudomonas aeruginosa): inactive; Activity (Staphylococcus aureus): inactive
19 | 0% | 3.52 | O=C1C=CC(=O)C(SCCCSC2=CC(=O)C(SCCCSC3=CC(=O)C=CC3=O)=CC2=O)=C1 |  | Activity (Escherichia coli): inactive; Activity (Pseudomonas aeruginosa): inactive; Activity (Staphylococcus aureus): inactive

Row | SMILES | Activity [2] | pIC50 [3] | pIC50 [1] | other results
20 | C[C@]12CCC(=O)C=C1CC[C@@H]1[C@@H]2[C@@H](O)C[C@@]2(C)[C@H]1CC[C@]2(O)C(=O)COC(=O)CCC1CCCC1 [HYDROCORTISONE CYPIONATE] | 86% | < 2.30 |  | 

From ChEMBL document CHEMBL1141554, “Discovery of new MurF inhibitors via pharmacophore modeling and QSAR analysis followed by in-silico screening” (Bioorg Med Chem, 2008)
